Test results published in ChEMBL document CHEMBL3632558, “Synthesis, antimycobacterial and antibacterial activity of l-[(1R,2S)-2-fluorocyclopropyl]naphthyridone derivatives containing an oxime-functionalized pyrrolidine moiety” (2015).
≈ marks a conversion by molar mass, not a printed value.

Assays:
Format in all cases: functional
Staphylococcus aureus [1] = experiment: Antibacterial activity against methicillin-sensitive Staphylococcus aureus 14-1 after 18 to 24 hrs
In short: (§1)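 MIC by standard NCCLS reference procedure (M100-S11); lowest concentration of compound inhibiting visible bacterial growth after incubation at 35 °C for 18–24 h, read as complete inhibition of growth. Ciprofloxacin, levofloxacin and moxifloxacin run alongside as reference agents.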

Enterococcus faecium [2] = experiment: Antibacterial activity against Enterococcus faecium 14-1 after 18 to 24 hrs; in short: as §1
Staphylococcus aureus [3] = experiment: Antibacterial activity against methicillin-sensitive Staphylococcus aureus 14-2 after 18 to 24 hrs; in short: as §1
Enterococcus faecalis [4] = experiment: Antibacterial activity against Enterococcus faecalis 14-2 after 18 to 24 hrs; in short: as §1
Escherichia coli [5] = experiment: Antibacterial activity against Escherichia coli ATCC 25922 after 18 to 24 hrs; in short: as §1
Klebsiella pneumoniae [6] = experiment: Antibacterial activity against ESBL-positive Klebsiella pneumoniae 14-17 after 18 to 24 hrs; in short: as §1
[7] = tested on: Mycobacterium tuberculosis; experiment: Antimycobacterial activity against Mycobacterium tuberculosis H37Rv ATCC 27294 by alamar blue assay
In short: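 Microplate Alamar Blue Assay; MIC is the lowest concentration giving ≥90% reduction in fluorescence relative to the mean of replicate bacterium-only controls. MDR strain 6133 is resistant to isoniazid and rifampicin.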

Staphylococcus aureus [8] = experiment: Antibacterial activity against methicillin-resistant Staphylococcus aureus 14-4 after 18 to 24 hrs
Escherichia coli [9] = experiment: Antibacterial activity against Escherichia coli 14-1 after 18 to 24 hrs; in short: as §1
Enterococcus faecium [10] = experiment: Antibacterial activity against Enterococcus faecium 14-6 after 18 to 24 hrs; in short: as §1
Pseudomonas aeruginosa [11] = experiment: Antibacterial activity against Pseudomonas aeruginosa ATCC 27853 after 18 to 24 hrs; in short: as §1
Escherichia coli [12] = experiment: Antibacterial activity against Escherichia coli 14-2 after 18 to 24 hrs; in short: as §1
Enterococcus faecium [13] = experiment: Antibacterial activity against Enterococcus faecium 14-2 after 18 to 24 hrs; in short: as §1
Klebsiella pneumoniae [14] = experiment: Antibacterial activity against Klebsiella pneumoniae 14-2 after 18 to 24 hrs; in short: as §1
Klebsiella pneumoniae [15] = experiment: Antibacterial activity against ESBL-positive Klebsiella pneumoniae 14-18 after 18 to 24 hrs; in short: as §1
Enterococcus faecalis [16] = experiment: Antibacterial activity against Enterococcus faecalis 14-1 after 18 to 24 hrs; in short: as §1
Staphylococcus aureus [17] = experiment: Antibacterial activity against methicillin-sensitive Staphylococcus aureus 14-3 after 18 to 24 hrs; in short: as §1
Pseudomonas aeruginosa [18] = experiment: Antibacterial activity against Pseudomonas aeruginosa 14-9 after 18 to 24 hrs; in short: as §1
Staphylococcus aureus [19] = experiment: Antibacterial activity against methicillin-resistant Staphylococcus aureus 14-5 after 18 to 24 hrs
Klebsiella pneumoniae [20] = experiment: Antibacterial activity against Klebsiella pneumoniae 14-4 after 18 to 24 hrs; in short: as §1
Enterococcus faecium [21] = experiment: Antibacterial activity against Enterococcus faecium 14-5 after 18 to 24 hrs; in short: as §1
Klebsiella pneumoniae [22] = experiment: Antibacterial activity against ESBL-positive Klebsiella pneumoniae 14-19 after 18 to 24 hrs; in short: as §1
Escherichia coli [23] = experiment: Antibacterial activity against ESBL-positive Escherichia coli 14-1 after 18 to 24 hrs; in short: as §1
[24] = tested on: Staphylococcus epidermidis; experiment: Antibacterial activity against methicillin-resistant Staphylococcus epidermidis 14-21 after 18 to 24 hrs
Klebsiella pneumoniae [25] = experiment: Antibacterial activity against Klebsiella pneumoniae 14-1 after 18 to 24 hrs; in short: as §1
[26] = tested on: Staphylococcus epidermidis; experiment: Antibacterial activity against methicillin-sensitive Staphylococcus epidermidis 14-2 after 18 to 24 hrs; in short: as §1
Staphylococcus aureus [27] = experiment: Antibacterial activity against methicillin-sensitive Staphylococcus aureus 14-4 after 18 to 24 hrs; in short: as §1
Staphylococcus aureus [28] = experiment: Antibacterial activity against Staphylococcus aureus CMCC 26003 after 18 to 24 hrs; in short: as §1
Escherichia coli [29] = experiment: Antibacterial activity against ESBL-positive Escherichia coli 14-2 after 18 to 24 hrs; in short: as §1
Klebsiella pneumoniae [30] = experiment: Antibacterial activity against Klebsiella pneumoniae 14-3 after 18 to 24 hrs; in short: as §1
Pseudomonas aeruginosa [31] = experiment: Antibacterial activity against Pseudomonas aeruginosa 14-14 after 18 to 24 hrs; in short: as §1
[32] = tested on: Staphylococcus epidermidis; experiment: Antibacterial activity against methicillin-resistant Staphylococcus epidermidis 14-39 after 18 to 24 hrs
Streptococcus pneumoniae = experiment: Antibacterial activity against Streptococcus pneumoniae ATCC 19615 after 18 to 24 hrs; in short: as §1
Pseudomonas aeruginosa [33] = experiment: Antibacterial activity against Pseudomonas aeruginosa 14-19 after 18 to 24 hrs; in short: as §1
[34] = tested on: Staphylococcus epidermidis; experiment: Antibacterial activity against methicillin-resistant Staphylococcus epidermidis 14-37 after 18 to 24 hrs
Pseudomonas aeruginosa [35] = experiment: Antibacterial activity against Pseudomonas aeruginosa 14-16 after 18 to 24 hrs; in short: as §1
Pseudomonas aeruginosa [36] = experiment: Antibacterial activity against Pseudomonas aeruginosa 14-15 after 18 to 24 hrs; in short: as §1
[37] = tested on: Staphylococcus epidermidis; experiment: Antibacterial activity against methicillin-resistant Staphylococcus epidermidis 14-22 after 18 to 24 hrs

SMILES | MIC (Staphylococcus aureus [1]) [µg/mL] | MIC (Enterococcus faecium [2]) [µg/mL] | MIC (Staphylococcus aureus [3]) [µg/mL] | MIC (Enterococcus faecalis [4]) [µg/mL] | MIC (Escherichia coli [5]) [µg/mL] | MIC (Klebsiella pneumoniae [6]) [µg/mL] | MIC90 [7] [µg/mL] | MIC (Staphylococcus aureus [8]) [µg/mL] | MIC (Escherichia coli [9]) [µg/mL] | MIC (Enterococcus faecium [10]) [µg/mL] | MIC (Pseudomonas aeruginosa [11]) [µg/mL] | MIC (Escherichia coli [12]) [µg/mL] | MIC (Enterococcus faecium [13]) [µg/mL] | MIC (Klebsiella pneumoniae [14]) [µg/mL] | MIC (Klebsiella pneumoniae [15]) [µg/mL] | MIC (Enterococcus faecalis [16]) [µg/mL] | MIC (Staphylococcus aureus [17]) [µg/mL] | MIC (Pseudomonas aeruginosa [18]) [µg/mL] | MIC (Staphylococcus aureus [19]) [µg/mL] | MIC (Klebsiella pneumoniae [20]) [µg/mL] | also measured
NCC1CN(c2nc3c(cc2F)c(=O)c(C(=O)O)cn3[C@@H]2C[C@@H]2F)C/C1=N\OCc1ccc2c(c1)OCO2 (some centres undefined) | 4 (≈ 7.58 µM) | 1 (≈ 1.9 µM) | < 0.008 | < 0.008 | < 0.008 | 8 (≈ 15.2 µM) | < 0.25 | 16 (≈ 30.3 µM) | 32 (≈ 60.7 µM) | 4 (≈ 7.58 µM) | 8 (≈ 15.2 µM) | 32 (≈ 60.7 µM) | 1 (≈ 1.9 µM) | 128 (≈ 243 µM) | 4 (≈ 7.58 µM) | 16 (≈ 30.3 µM) | 8 (≈ 15.2 µM) | 8 (≈ 15.2 µM) | 8 (≈ 15.2 µM) | 128 (≈ 243 µM) | MIC (Enterococcus faecium [21]): 8 µg/mL (≈ 15.2 µM); MIC (Klebsiella pneumoniae [22]): 128 µg/mL (≈ 243 µM); MIC (Escherichia coli [23]): 8 µg/mL (≈ 15.2 µM); MIC [24]: 4 µg/mL (≈ 7.58 µM); MIC (Klebsiella pneumoniae [25]): 128 µg/mL (≈ 243 µM); MIC [26]: 32 µg/mL (≈ 60.7 µM); MIC (Staphylococcus aureus [27]): < 0.008 µg/mL; MIC (Staphylococcus aureus [28]): < 0.008 µg/mL; MIC (Escherichia coli [29]): 64 µg/mL (≈ 121 µM); MIC (Klebsiella pneumoniae [30]): 128 µg/mL (≈ 243 µM); MIC (Pseudomonas aeruginosa [31]): 8 µg/mL (≈ 15.2 µM); MIC [32]: 8 µg/mL (≈ 15.2 µM); MIC (Streptococcus pneumoniae): 0.03 µg/mL (≈ 0.0569 µM); MIC (Pseudomonas aeruginosa [33]): 8 µg/mL (≈ 15.2 µM); MIC [34]: 6 µg/mL (≈ 11.4 µM); MIC (Pseudomonas aeruginosa [35]): 8 µg/mL (≈ 15.2 µM); MIC (Pseudomonas aeruginosa [36]): 8 µg/mL (≈ 15.2 µM); MIC [37]: 4 µg/mL (≈ 7.58 µM)
CO/N=C1\CN(c2nc3c(cc2F)c(=O)c(C(=O)O)cn3[C@@H]2C[C@@H]2F)CC1(C)CN (some centres undefined) | 2 (≈ 4.75 µM) | 2 (≈ 4.75 µM) | 0.015 (≈ 0.0356 µM) | 0.125 (≈ 0.297 µM) | 0.03 (≈ 0.0712 µM) | 4 (≈ 9.49 µM) | 0.372 (≈ 0.883 µM) | 8 (≈ 19 µM) | 32 (≈ 75.9 µM) | 8 (≈ 19 µM) | 2 (≈ 4.75 µM) | 32 (≈ 75.9 µM) | 2 (≈ 4.75 µM) | > 128 | 4 (≈ 9.49 µM) | 32 (≈ 75.9 µM) | < 0.008 | 4 (≈ 9.49 µM) | 4 (≈ 9.49 µM) | 64 (≈ 152 µM) | MIC (Enterococcus faecium [21]): 4 µg/mL (≈ 9.49 µM); MIC (Klebsiella pneumoniae [22]): 128 µg/mL (≈ 304 µM); MIC (Escherichia coli [23]): 4 µg/mL (≈ 9.49 µM); MIC [24]: 2 µg/mL (≈ 4.75 µM); MIC (Klebsiella pneumoniae [25]): 128 µg/mL (≈ 304 µM); MIC [26]: 16 µg/mL (≈ 38 µM); MIC (Staphylococcus aureus [27]): 0.015 µg/mL (≈ 0.0356 µM); MIC (Staphylococcus aureus [28]): < 0.008 µg/mL; MIC (Escherichia coli [29]): 64 µg/mL (≈ 152 µM); MIC (Klebsiella pneumoniae [30]): 128 µg/mL (≈ 304 µM); MIC (Pseudomonas aeruginosa [31]): 8 µg/mL (≈ 19 µM); MIC [32]: 8 µg/mL (≈ 19 µM); MIC (Streptococcus pneumoniae): 0.015 µg/mL (≈ 0.0356 µM); MIC (Pseudomonas aeruginosa [33]): 8 µg/mL (≈ 19 µM); MIC [34]: 8 µg/mL (≈ 19 µM); MIC (Pseudomonas aeruginosa [35]): 8 µg/mL (≈ 19 µM); MIC (Pseudomonas aeruginosa [36]): 8 µg/mL (≈ 19 µM); MIC [37]: 8 µg/mL (≈ 19 µM)
CCO/N=C1\CN(c2nc3c(cc2F)c(=O)c(C(=O)O)cn3[C@@H]2C[C@@H]2F)CC1(C)CN (some centres undefined) | 2 (≈ 4.59 µM) | 2 (≈ 4.59 µM) | < 0.008 | 0.03 (≈ 0.0689 µM) | < 0.008 | 4 (≈ 9.19 µM) | 0.333 (≈ 0.765 µM) | 4 (≈ 9.19 µM) | 32 (≈ 73.5 µM) | 8 (≈ 18.4 µM) | 2 (≈ 4.59 µM) | 32 (≈ 73.5 µM) | 2 (≈ 4.59 µM) | 128 (≈ 294 µM) | 4 (≈ 9.19 µM) | 8 (≈ 18.4 µM) | < 0.008 | 4 (≈ 9.19 µM) | 4 (≈ 9.19 µM) | 128 (≈ 294 µM) | MIC (Enterococcus faecium [21]): 4 µg/mL (≈ 9.19 µM); MIC (Klebsiella pneumoniae [22]): 128 µg/mL (≈ 294 µM); MIC (Escherichia coli [23]): 4 µg/mL (≈ 9.19 µM); MIC [24]: 2 µg/mL (≈ 4.59 µM); MIC (Klebsiella pneumoniae [25]): 128 µg/mL (≈ 294 µM); MIC [26]: 8 µg/mL (≈ 18.4 µM); MIC (Staphylococcus aureus [27]): < 0.008 µg/mL; MIC (Staphylococcus aureus [28]): < 0.008 µg/mL; MIC (Escherichia coli [29]): 128 µg/mL (≈ 294 µM); MIC (Klebsiella pneumoniae [30]): 128 µg/mL (≈ 294 µM); MIC (Pseudomonas aeruginosa [31]): 8 µg/mL (≈ 18.4 µM); MIC [32]: 8 µg/mL (≈ 18.4 µM); MIC (Streptococcus pneumoniae): < 0.008 µg/mL; MIC (Pseudomonas aeruginosa [33]): 8 µg/mL (≈ 18.4 µM); MIC [34]: 8 µg/mL (≈ 18.4 µM); MIC (Pseudomonas aeruginosa [35]): 8 µg/mL (≈ 18.4 µM); MIC (Pseudomonas aeruginosa [36]): 8 µg/mL (≈ 18.4 µM); MIC [37]: 2 µg/mL (≈ 4.59 µM)
